# Laboratory results published in paper PMC6242712 (ChemMedChem, 2018).
# Like-named read-outs stand apart in the source and are kept apart here.
# Experiments:
# NU04 cells [1] = assay: MTT growth inhibition assay, NU04; conditions: Homo sapiens, 72 h, read-out: IC50, cytotoxicity NU04
# U118MG cells [2] = assay: MTT growth inhibition assay, U118MG; conditions: Homo sapiens, U-118-MG, 72 h, read-out: IC50, cytotoxicity U118MG
# A172 cells [3] = assay: MTT growth inhibition assay, A172; conditions: Homo sapiens, A 172, 72 h, read-out: IC50, cytotoxicity A172
# PDI [4] = target: T1, PDI (Homo sapiens, UniProt P07237); assay: PDI-catalyzed insulin reduction; format: biochemical
# T1 sequence (P07237 18-508): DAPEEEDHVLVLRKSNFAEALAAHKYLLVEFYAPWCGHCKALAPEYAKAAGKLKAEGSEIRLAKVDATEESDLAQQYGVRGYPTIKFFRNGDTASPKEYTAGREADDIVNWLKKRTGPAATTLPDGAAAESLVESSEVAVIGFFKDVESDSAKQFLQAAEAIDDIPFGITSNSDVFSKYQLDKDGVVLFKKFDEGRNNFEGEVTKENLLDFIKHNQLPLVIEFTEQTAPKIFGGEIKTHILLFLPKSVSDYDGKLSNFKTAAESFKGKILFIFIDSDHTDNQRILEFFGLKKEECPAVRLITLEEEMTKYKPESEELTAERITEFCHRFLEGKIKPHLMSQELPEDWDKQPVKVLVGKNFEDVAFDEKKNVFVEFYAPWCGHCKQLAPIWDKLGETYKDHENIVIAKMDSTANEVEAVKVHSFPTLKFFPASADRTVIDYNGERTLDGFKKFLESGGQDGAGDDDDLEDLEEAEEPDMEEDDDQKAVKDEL
# U87MG cells [5] = assay: MTT growth inhibition assay, U87MG; conditions: for IC50: read-out: IC50, cytotoxicity U87MG; for Effect on cell growth: in words
# U87MG cells [6] = assay: MTT cell viability with or without deferoxamine; format: cell-based; conditions: Homo sapiens, U-87 MG, 12 h, read-out: IC50, cell viability, used alone
# glioblastoma cells = assay: MTT growth inhibition of 35G8 combined with Z-VAD-FMK, necrostatin-1 or NAC; format: cell-based, human
# GSTO1 = target: T2, GSTO1 (Homo sapiens, UniProt P78417); assay: DARTS assay in U87MG cell lysates, GSTO1; format: binding; conditions: 100 μM compound, U87MG lysate
# T2 sequence (P78417 1-241): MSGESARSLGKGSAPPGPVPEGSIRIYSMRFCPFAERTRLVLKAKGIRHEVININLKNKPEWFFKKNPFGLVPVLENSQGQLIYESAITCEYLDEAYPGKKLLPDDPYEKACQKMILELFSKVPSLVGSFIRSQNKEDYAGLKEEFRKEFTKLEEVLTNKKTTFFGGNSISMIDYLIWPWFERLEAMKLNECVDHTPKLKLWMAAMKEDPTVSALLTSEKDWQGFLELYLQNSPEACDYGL
# Procedure, shortened: (§1)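 U87MG cells at 80–85% confluence were lysed on ice for 10 min (150 mM NaCl, 1% NP-40, 0.5% deoxycholate, 50 mM Tris pH 8.0) and cleared at 18,000 × g. Lysate (5 mg/ml) was incubated with 100 μM test compound or DMSO for 30 min at RT. Pronase (0, 0.005, 0.01, 0.02 μg/μL) was added for 30 min at RT and stopped with protease inhibitors on ice. 20 μg protein was Western blotted; three independent experiments.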
# U87MG cells [7] = assay: Western blot of protein expression; format: cell-based, human; conditions: 24-hour treatment
# Procedure, shortened: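 U87MG cells were treated with test compound (1 or 2 μM) or vehicle for 24 h. 50 μg protein on 10% gels (12% for LC3B, DDIT3), transferred to PVDF. GAPDH loading control; triplicate experiments.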
# GRP78 [8] = target: T3, GRP78 (Homo sapiens, UniProt P11021); assay: Cellular thermal shift assay; format: cell-based; conditions: U87MG cells, 2 hours
# T3 sequence (P11021 19-654): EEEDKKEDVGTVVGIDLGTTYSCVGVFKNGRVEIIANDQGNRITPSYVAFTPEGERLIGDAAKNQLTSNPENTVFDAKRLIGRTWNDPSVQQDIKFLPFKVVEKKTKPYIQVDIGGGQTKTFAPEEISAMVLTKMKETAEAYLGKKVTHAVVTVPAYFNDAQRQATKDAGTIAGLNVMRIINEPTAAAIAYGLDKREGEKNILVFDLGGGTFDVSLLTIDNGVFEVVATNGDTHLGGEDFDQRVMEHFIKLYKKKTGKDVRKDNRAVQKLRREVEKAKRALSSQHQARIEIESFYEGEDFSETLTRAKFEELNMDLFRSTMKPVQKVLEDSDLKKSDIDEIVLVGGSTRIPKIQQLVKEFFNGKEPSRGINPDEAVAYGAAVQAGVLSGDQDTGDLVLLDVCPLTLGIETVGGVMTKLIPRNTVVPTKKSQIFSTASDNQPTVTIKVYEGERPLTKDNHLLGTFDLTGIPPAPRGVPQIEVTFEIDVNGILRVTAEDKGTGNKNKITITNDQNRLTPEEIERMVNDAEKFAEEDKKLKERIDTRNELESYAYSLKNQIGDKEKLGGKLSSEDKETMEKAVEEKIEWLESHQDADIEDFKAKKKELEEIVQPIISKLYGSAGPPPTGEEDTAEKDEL
# Procedure, shortened: (§2)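 U87MG cells (2 × 10^6 per 100 mm dish) were attached overnight, then treated with test compound (0.5, 1.0 or 2.0 μM) or DMSO for 2 h at 37 °C, 5% CO2. Cells were trypsinized, washed in DPBS and aliquoted. Aliquots were heated at set temperatures for 3 min, held 3 min at room temperature and freeze-thawed twice. Cleared supernatants were run on 10% SDS-PAGE and Western blotted.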
# U87MG cells [9] = assay: ROS detection assay; format: cell-based, human; conditions: 5 μM, 24 hours; comparable to 100 μM hydrogen peroxide
# Procedure, shortened: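 Trypsinized U87MG cells were loaded in suspension with 20 μM H2DCFDA for 30 min at 37 °C, washed, plated at 20,000 cells/well, rested 30 min, then treated. Fluorescence (493/523 nm) was read at 4, 6 and 24 h. Hydrogen peroxide (500, 100, 20 μM) served as reference. Means ± standard deviation of three independent experiments.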
# PDI [10] = target: T1, PDI; assay: Cellular thermal shift assay; format: cell-based; conditions: U87MG cells, 2 hours
# Procedure, shortened: as §2
# U87MG cells [11] = assay: Bru-seq nascent RNA sequencing; format: cell-based, human; conditions: 1 μM, 4 hours
# Procedure, shortened: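 U87MG cells plated on day 1, given fresh medium on day 5, then exposed to test compound (1 μM) or DMSO for 4 h. Bromouridine (2 mM final) labelled nascent RNA during the last 30 min. Total RNA was isolated in TRIzol, and BrU-RNA was isolated, sequenced and mapped. Genes >300 bp with mean RPKM >0.5 (7,770 genes) were ranked by fold change vs DMSO.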
# PDI [12] = target: T1, PDI; assay: DARTS assay in U87MG cell lysates, PDI; format: binding; conditions: 100 μM compound, U87MG lysate
# Procedure, shortened: as §1
# GRP78 [13] = target: T3, GRP78; assay: DARTS assay in U87MG cell lysates, GRP78; format: binding; conditions: 100 μM compound, U87MG lysate
# Procedure, shortened: as §1
# [14] = target: T4, glutathione-transferase Omega 1 (GSTO1) (Homo sapiens, UniProt P78417); assay: Cellular thermal shift assay; format: cell-based; conditions: U87MG cells, 2 hours
# T4 sequence (P78417 1-241): T2 sequence (P78417 1-241)
# Procedure, shortened: as §2
# PDI [15] = conditions: reversible PDI modulator; cited from earlier work
# U87MG cells [16] = test system: U87MG cells
# A172 cells [17] = test system: A172 cells
# NU04 cells [18] = test system: NU04 cells
# U118MG cells [19] = test system: U118MG cells
compound,measurement,setting,value
"Cn1nc(-c2ccccc2)nc2c(=O)n(C)c(=O)nc1-2 [Compound 4b, 1,6-Dimethyl-3-phenylpyrimido[5,4-e][1,2,4]triazine-5,7(1H,6H)-dione]",IC50,NU04 cells [1],3700 ± 1200 nM
same,IC50,U118MG cells [2],4600 ± 500 nM
same,IC50,A172 cells [3],1800 ± 400 nM
same,IC50,PDI [4],390 ± 30 nM
same,IC50,"U87MG cells [5]; Homo sapiens, U-87 MG, 72 h",3000 ± 300 nM
"Cn1nc(Cc2ccccc2)nc2c(=O)n(C)c(=O)nc1-2 [Compound 4c, 3-Benzyl-1,6-dimethylpyrimido[5,4-e][1,2,4]triazine-5,7(1H,6H)-dione]",IC50,NU04 cells [1],> 30000 nM
same,IC50,U118MG cells [2],24000 ± 7400 nM
same,IC50,A172 cells [3],8200 ± 2500 nM
same,IC50,PDI [4],330 ± 40 nM
same,IC50,"U87MG cells [5]; Homo sapiens, U-87 MG, 72 h",12700 ± 3700 nM
"COc1ccc(-c2nc3c(=O)n(C)c(=O)nc-3n(C)n2)cc1 [Compound 4d, 3-(4-Methoxyphenyl)-1,6-dimethylpyrimido[5,4-e][1,2,4]triazine-5,7(1H,6H)-dione]",IC50,NU04 cells [1],860 ± 40 nM
same,IC50,U118MG cells [2],3900 ± 600 nM
same,IC50,A172 cells [3],1500 ± 400 nM
same,IC50,PDI [4],360 ± 50 nM
same,IC50,"U87MG cells [5]; Homo sapiens, U-87 MG, 72 h",1200 ± 200 nM
"COc1cccc(-c2nc3c(=O)n(C)c(=O)nc-3n(C)n2)c1 [Compound 4e, 3-(3-Methoxyphenyl)-1,6-dimethylpyrimido[5,4-e][1,2,4]triazine-5,7(1H,6H)-dione]",IC50,NU04 cells [1],760 ± 220 nM
same,IC50,U118MG cells [2],2400 ± 600 nM
same,IC50,A172 cells [3],1500 ± 100 nM
same,IC50,PDI [4],320 ± 10 nM
same,IC50,"U87MG cells [5]; Homo sapiens, U-87 MG, 72 h",1100 ± 200 nM
"Cn1nc(-c2ccc([N+](=O)[O-])cc2)nc2c(=O)n(C)c(=O)nc1-2 [Compound 4f, 1,6-Dimethyl-3-(4-nitrophenyl)pyrimido[5,4-e][1,2,4]triazine-5,7(1H,6H)-dione]",IC50,NU04 cells [1],4900 ± 1200 nM
same,IC50,U118MG cells [2],6200 ± 1600 nM
same,IC50,A172 cells [3],1100 ± 200 nM
same,IC50,PDI [4],240 ± 40 nM
same,IC50,"U87MG cells [5]; Homo sapiens, U-87 MG, 72 h",1800 ± 700 nM
"COc1ccc(-c2nn(C)c3nc(=O)n(C)c(=O)c-3[n+]2[O-])cc1 [Compound 5d, 3-(4-Methoxyphenyl)-1,6-dimethyl-5,7-dioxo-1,5,6,7-tetrahydropyrimido[5,4-e][1,2,4]triazine 4-oxide]",IC50,NU04 cells [1],1500 ± 700 nM
same,IC50,U118MG cells [2],4300 ± 100 nM
same,IC50,A172 cells [3],1700 ± 100 nM
same,IC50,PDI [4],420 ± 70 nM
same,IC50,"U87MG cells [5]; Homo sapiens, U-87 MG, 72 h",1900 ± 700 nM
"Cc1nc2c(=O)n(C)c(=O)nc-2n(C)n1 [Compound 35G8, 1,3,6-Trimethylpyrimido[5,4-e][1,2,4]triazine-5,7(1H,6H)-dione]",IC50,NU04 cells [1],800 ± 200 nM
same,IC50,U118MG cells [2],3900 ± 100 nM
same,IC50,U87MG cells [6],2200 ± 700 nM
same,Effect of N-acetyl-cysteine (NAC) on cytotoxicity of 35G8,glioblastoma cells; NAC added at the same time as 35G8,did not affect
same,Protection from 35G8-induced cell death by necrostatin-1 pretreatment,glioblastoma cells; Necrostatin-1 added 1 hour prior to 35G8,did not protect
same,Protection from 35G8-induced cell death by Z-VAD-FMK pretreatment,glioblastoma cells; Z-VAD-FMK added 1 hour prior to 35G8,did not protect
same,Effect on degradation of GSTO1 (DARTS),GSTO1,no effect
same,Cleaved LC3B expression,U87MG cells [7]; 2 μM,increased significantly
same,DDIT3 protein expression,U87MG cells [7]; 2 μM,increased
same,"Expression of ATG3, ATG5, ATG7 and beclin 1",U87MG cells [7]; 2 μM,did not change
same,GRP78 (HSPA5) protein expression,U87MG cells [7]; 2 μM,increased
same,HMOX1 protein expression,U87MG cells [7]; 1 or 2 μM,parallel increases
same,SLC7A11 protein expression,U87MG cells [7]; 1 or 2 μM,parallel increases
same,Effect on thermal stability of GRP78 (CETSA),GRP78 [8],little effect
same,IC50,A172 cells [3],2000 ± 600 nM
same,ROS induction,U87MG cells [9],maximal ROS induction
same,Effect on thermal stability of PDI (CETSA),PDI [10],destabilized
same,IC50,PDI [4],170 ± 10 nM
same,CHAC1 transcription,U87MG cells [11],46 fold increase
same,DDIT3 transcription,U87MG cells [11],4 fold increase
same,EGR1 transcription,U87MG cells [11],−5.65 fold change
same,HSPA5 transcription,U87MG cells [11],8 fold increase
same,IRS2 transcription,U87MG cells [11],12 fold increase
same,ITGA3 transcription,U87MG cells [11],−3.89 fold change
same,TMEM74 transcription,U87MG cells [11],28 fold increase
same,TRIB3 transcription,U87MG cells [11],23 fold increase
same,TXN expression,U87MG cells [11],2 fold increase
same,TXNIP expression,U87MG cells [11],7.4 fold decrease
same,TXNIP transcription,U87MG cells [11],−7.40 fold change
same,TXNRD1 expression,U87MG cells [11],9 fold increase
same,Protection of PDI from pronase proteolysis (DARTS),PDI [12],protected
same,Effect on degradation of GRP78 (DARTS),GRP78 [13],no effect
same,IC50,"U87MG cells [5]; Homo sapiens, U-87 MG, 72 h",1100 ± 200 nM
same,Effect on thermal stability of GSTO1 (CETSA),[14],stabilize
O=C(C1CC1)N1CCN(Cn2sc3ccccc3c2=O)CC1 [LOC14],EC50,PDI [15],500 nM
Cn1ncnc2c(=O)n(C)c(=O)nc1-2 [NC72],IC50,"U87MG cells [5]; MTT, 72 hours",500 ± 100 nM
Cn1c(=O)[nH]c2nncnc2c1=O [NC75],Effect on cell growth,U87MG cells [5]; MTT,little effect on cell growth
same,IC50,"U87MG cells [5]; MTT, 72 hours",> 100000 nM
Cc1nn(C)c2nc(=O)n(C)c(=O)c-2[n+]1[O-] [NC79],Effect on cell growth,U87MG cells [5]; MTT,little effect on cell growth
same,IC50,"U87MG cells [5]; MTT, 72 hours",> 100000 nM
PACMA31,IC50,U87MG cells [16],130 ± 70 nM
same,Effect on degradation of GSTO1 (DARTS),GSTO1,no effect
same,IC50,A172 cells [17],120 ± 100 nM
same,IC50,NU04 cells [18],400 ± 100 nM
same,Protection of PDI from pronase proteolysis (DARTS),PDI [12],protected
same,Effect on degradation of GRP78 (DARTS),GRP78 [13],no effect
same,IC50,U118MG cells [19],280 ± 40 nM
